Experimental data from ChEMBL document CHEMBL1126160, “Synthesis and structure-activity relationships of 7-diazabicycloalkylquinolones, including danofloxacin, a new quinolone antibacterial agent for veterinary medicine” (J Med Chem, 1992).
Values after ≈ are worked out from the molar mass of the structure shown.

Legend:
Assay type in all cases: functional
Clostridium perfringens = experiment: microbe, parasite or virus in culture
Staphylococcus aureus = experiment: In vitro antibacterial activity against aerobically grown Staphylococcus aureus (54B004)
Summary of the method: (§1)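 Agar dilution MICs. Aerobic strains were tested on brain heart infusion agar and incubated aerobically at 37 °C for 18–20 h.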

[1] = test system: Bordetella bronchiseptica; experiment: In vitro antibacterial activity against aerobically grown Bordetella bronchiseptica (73A009)
Summary of the method: as §1

Escherichia coli [2] = experiment: Escherichia coli DNA cleavage endpoint value which is the minimum amount required (in micro g/mL) to induce detectable cleavage of supercoiled pBR322 substrate to linear form (gyrase); settings: read-out: MIC
Summary of the method: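 DNA gyrase A and B subunits were purified from E. coli overproducers. About 2 units of holoenzyme were incubated with pBR322 in Tris-HCl pH 7.5 containing MgCl2, spermidine, DTT, 0.2 mM ATP, BSA and tRNA. Drug was added as 2-fold serial dilutions, and reactions ran for 60 min at 25 °C. Reactions were stopped with SDS and proteinase K, then run on agarose and stained with ethidium. The endpoint was the lowest concentration giving detectable linear DNA.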

Phocaeicola vulgatus = experiment: In vitro antibacterial activity against anaerobically grown Bacteroides vulgatus (78D029)
Summary of the method: (§2)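 Agar dilution MICs. Anaerobic strains were tested on tryptose agar with 5% bovine blood and incubated 48 h at 39 °C in an anaerobe chamber under N2/CO2/H2 (80:10:10).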

Escherichia coli [3] = experiment: In vitro antibacterial activity against aerobically grown Escherichia coli (51A538)
Summary of the method: as §1

[4] = In vitro evaluation for antibacterial activity against anaerobically grown Treponema hyodysenteriae (94A007); settings: Brachyspira hyodysenteriae
[5] = In vitro antibacterial activity against Aerobically grown Pasteurella haemolytica (59B018); settings: Mannheimia haemolytica
Summary of the method: as §1

Pasteurella multocida = experiment: In vitro antibacterial activity against aerobically grown Pasteurella multocida (59A006)
Summary of the method: as §1

Trueperella pyogenes = experiment: In vitro antibacterial activity against anaerobically grown Actinomyces pyogenes (14D002)
Summary of the method: as §2

Salmonella enterica = experiment: In vitro antibacterial activity against aerobically grown Salmonella choleraesuis (58B015)
[6] = test system: Actinobacillus pleuropneumoniae; experiment: In vitro antibacterial activity against anaerobically grown Actinobacillus pleuropneumoniae ([…])
Summary of the method: as §2

Question: Which MIC (Clostridium perfringens) does the source give for `CN1C[C@@H]2C[C@H]1CN2c1c(F)cc2c(=O)c(C(=O)O)cn(-c3ccc(F)cc3F)c2c1Cl` here?
Answer: 0.39 µg/mL (≈ 0.841 µM)

Question: And the MIC (Staphylococcus aureus)?
Answer: 0.2 µg/mL (≈ 0.431 µM)

Question: And the MIC [1]?
Answer: > 1.56 µg/mL

Question: What about the minimum concentration inducing gyrase-mediated DNA cleavage (Escherichia coli [2]) of the same compound?
Answer: 3.12 µg/mL

Question: What about the MIC (Phocaeicola vulgatus) of the same compound?
Answer: 0.78 µg/mL (≈ 1.68 µM)

Question: What about the MIC (Escherichia coli [3]) of the same compound?
Answer: 0.2 µg/mL (≈ 0.431 µM)

Question: What about the MIC [4] of the same compound?
Answer: > 3.13 µg/mL

Question: What about the MIC [5] of the same compound?
Answer: 0.1 µg/mL (≈ 0.216 µM)

Question: What about the MIC (Pasteurella multocida) of the same compound?
Answer: 0.01 µg/mL (≈ 0.0216 µM)

Question: What about the MIC (Trueperella pyogenes) of the same compound?
Answer: 3.13 µg/mL (≈ 6.75 µM)

Question: And the MIC (Salmonella enterica)?
Answer: 0.39 µg/mL (≈ 0.841 µM)

Question: And the MIC [6]?
Answer: 0.1 µg/mL (≈ 0.216 µM)

Question: For `O=C(O)c1cn(-c2ccc(F)cc2)c2cc(N3CCN4CCCC3C4)c(F)cc2c1=O` (stereo not drawn), which MIC (Clostridium perfringens) is on record?
Answer: 0.2 µg/mL (≈ 0.47 µM)

Question: What about the MIC (Staphylococcus aureus) of the same compound?
Answer: 0.1 µg/mL (≈ 0.235 µM)

Question: And the MIC [1]?
Answer: 1.56 µg/mL (≈ 3.67 µM)

Question: And the minimum concentration inducing gyrase-mediated DNA cleavage (Escherichia coli [2])?
Answer: 0.78 µg/mL

Question: What about the MIC (Phocaeicola vulgatus) of the same compound?
Answer: 0.39 µg/mL (≈ 0.917 µM)

Question: And the MIC (Escherichia coli [3])?
Answer: 0.1 µg/mL (≈ 0.235 µM)

Question: And the MIC [4]?
Answer: 0.2 µg/mL (≈ 0.47 µM)

Question: And the MIC [5]?
Answer: 0.05 µg/mL (≈ 0.118 µM)

Question: What about the MIC (Pasteurella multocida) of the same compound?
Answer: 0.01 µg/mL (≈ 0.0235 µM)

Question: What about the MIC (Trueperella pyogenes) of the same compound?
Answer: 3.13 µg/mL (≈ 7.36 µM)

Question: And the MIC (Salmonella enterica)?
Answer: 0.2 µg/mL (≈ 0.47 µM)

Question: What about the MIC [6] of the same compound?
Answer: 0.05 µg/mL (≈ 0.118 µM)

Question: For `CN1C2CC[C@@H]1CCN(c1cc3c(cc1F)c(=O)c(C(=O)O)cn3-c1ccc(F)cc1)C2`, which MIC (Clostridium perfringens) is on record?
Answer: 0.39 µg/mL (≈ 0.887 µM)

Question: What about the MIC (Staphylococcus aureus) of the same compound?
Answer: 0.78 µg/mL (≈ 1.77 µM)

Question: And the MIC [1]?
Answer: > 1.56 µg/mL

Question: And the minimum concentration inducing gyrase-mediated DNA cleavage (Escherichia coli [2])?
Answer: 0.19 µg/mL

Question: And the MIC (Phocaeicola vulgatus)?
Answer: > 3.13 µg/mL

Question: And the MIC (Escherichia coli [3])?
Answer: 1.56 µg/mL (≈ 3.55 µM)

Question: And the MIC [4]?
Answer: 0.13 µg/mL (≈ 0.296 µM)

Question: What about the MIC [5] of the same compound?
Answer: 1.56 µg/mL (≈ 3.55 µM)

Question: And the MIC (Pasteurella multocida)?
Answer: 0.2 µg/mL (≈ 0.455 µM)

Question: What about the MIC (Trueperella pyogenes) of the same compound?
Answer: > 3.13 µg/mL

Question: And the MIC (Salmonella enterica)?
Answer: > 1.56 µg/mL

Question: What about the MIC [6] of the same compound?
Answer: 0.78 µg/mL (≈ 1.77 µM)

Question: Which MIC (Clostridium perfringens) does the source give for `O=C(O)c1cn(C2CC2)c2c(Cl)c(N3C[C@@H]4C[C@H]3CN4)c(F)cc2c1=O` here?
Answer: 0.1 µg/mL (≈ 0.265 µM)

Question: What about the MIC (Staphylococcus aureus) of the same compound?
Answer: 0.2 µg/mL (≈ 0.529 µM)

Question: And the MIC [1]?
Answer: 0.39 µg/mL (≈ 1.03 µM)

Question: What about the minimum concentration inducing gyrase-mediated DNA cleavage (Escherichia coli [2]) of the same compound?
Answer: 0.09 µg/mL

Question: What about the MIC (Phocaeicola vulgatus) of the same compound?
Answer: 0.1 µg/mL (≈ 0.265 µM)

Question: What about the MIC (Escherichia coli [3]) of the same compound?
Answer: 0.02 µg/mL (≈ 0.0529 µM)

Question: And the MIC [4]?
Answer: 1.56 µg/mL (≈ 4.13 µM)

Question: And the MIC [5]?
Answer: 0.005 µg/mL (≈ 0.0132 µM)

Question: What about the MIC (Pasteurella multocida) of the same compound?
Answer: 0.005 µg/mL (≈ 0.0132 µM)

Question: What about the MIC (Trueperella pyogenes) of the same compound?
Answer: 0.39 µg/mL (≈ 1.03 µM)

Question: What about the MIC (Salmonella enterica) of the same compound?
Answer: 0.02 µg/mL (≈ 0.0529 µM)

Question: And the MIC [6]?
Answer: 0.005 µg/mL (≈ 0.0132 µM)

Question: Which MIC (Clostridium perfringens) does the source give for `CCn1cc(C(=O)O)c(=O)c2cc(F)c(N3C[C@@H]4C[C@H]3CN4)cc21` here?
Answer: 0.39 µg/mL (≈ 1.18 µM)

Question: What about the MIC (Staphylococcus aureus) of the same compound?
Answer: > 1.56 µg/mL

Question: What about the MIC [1] of the same compound?
Answer: 1.56 µg/mL (≈ 4.71 µM)

Question: What about the minimum concentration inducing gyrase-mediated DNA cleavage (Escherichia coli [2]) of the same compound?
Answer: 3.12 µg/mL

Question: What about the MIC (Phocaeicola vulgatus) of the same compound?
Answer: > 3.13 µg/mL

Question: What about the MIC (Escherichia coli [3]) of the same compound?
Answer: 0.78 µg/mL (≈ 2.35 µM)

Question: And the MIC [4]?
Answer: 1.56 µg/mL (≈ 4.71 µM)

Question: And the MIC [5]?
Answer: 0.39 µg/mL (≈ 1.18 µM)

Question: And the MIC (Pasteurella multocida)?
Answer: 0.2 µg/mL (≈ 0.604 µM)

Question: What about the MIC (Trueperella pyogenes) of the same compound?
Answer: 3.13 µg/mL (≈ 9.45 µM)

Question: And the MIC (Salmonella enterica)?
Answer: 0.39 µg/mL (≈ 1.18 µM)

Question: What about the MIC [6] of the same compound?
Answer: 0.39 µg/mL (≈ 1.18 µM)

Question: For `O=C(O)c1cn(-c2ccc(F)cc2)c2cc(N3C[C@@H]4C[C@H]3CN4)c(F)cc2c1=O`, which MIC (Clostridium perfringens) is on record?
Answer: 0.2 µg/mL (≈ 0.503 µM)

Question: And the MIC (Staphylococcus aureus)?
Answer: 0.78 µg/mL (≈ 1.96 µM)

Question: What about the MIC [1] of the same compound?
Answer: > 1.56 µg/mL

Question: What about the minimum concentration inducing gyrase-mediated DNA cleavage (Escherichia coli [2]) of the same compound?
Answer: 1.56 µg/mL

Question: What about the MIC (Phocaeicola vulgatus) of the same compound?
Answer: 3.13 µg/mL (≈ 7.88 µM)

Question: What about the MIC (Escherichia coli [3]) of the same compound?
Answer: 0.1 µg/mL (≈ 0.252 µM)

Question: And the MIC [4]?
Answer: 1.56 µg/mL (≈ 3.93 µM)

Question: What about the MIC [5] of the same compound?
Answer: 0.1 µg/mL (≈ 0.252 µM)

Question: What about the MIC (Pasteurella multocida) of the same compound?
Answer: 0.02 µg/mL (≈ 0.0503 µM)

Question: What about the MIC (Trueperella pyogenes) of the same compound?
Answer: 3.13 µg/mL (≈ 7.88 µM)

Question: What about the MIC (Salmonella enterica) of the same compound?
Answer: 0.2 µg/mL (≈ 0.503 µM)

Question: What about the MIC [6] of the same compound?
Answer: 0.1 µg/mL (≈ 0.252 µM)

Question: With `C=Cn1cc(C(=O)O)c(=O)c2cc(F)c(N3CC[C@H]4CCC(C3)N4C)cc21` as the compound, how does the MIC (Clostridium perfringens) read?
Answer: 0.78 µg/mL (≈ 2.1 µM)

Question: What about the MIC (Staphylococcus aureus) of the same compound?
Answer: 1.56 µg/mL (≈ 4.2 µM)

Question: And the MIC [1]?
Answer: 1.56 µg/mL (≈ 4.2 µM)

Question: What about the minimum concentration inducing gyrase-mediated DNA cleavage (Escherichia coli [2]) of the same compound?
Answer: 6.25 µg/mL

Question: And the MIC (Phocaeicola vulgatus)?
Answer: > 3.13 µg/mL

Question: What about the MIC (Escherichia coli [3]) of the same compound?
Answer: 0.78 µg/mL (≈ 2.1 µM)

Question: And the MIC [4]?
Answer: 3.13 µg/mL (≈ 8.43 µM)

Question: And the MIC [5]?
Answer: 1.56 µg/mL (≈ 4.2 µM)

Question: And the MIC (Pasteurella multocida)?
Answer: 0.2 µg/mL (≈ 0.538 µM)

Question: What about the MIC (Trueperella pyogenes) of the same compound?
Answer: > 3.13 µg/mL

Question: What about the MIC (Salmonella enterica) of the same compound?
Answer: 1.56 µg/mL (≈ 4.2 µM)

Question: And the MIC [6]?
Answer: 0.78 µg/mL (≈ 2.1 µM)

Question: Which results are given for `C=Cn1cc(C(=O)O)c(=O)c2cc(F)c(N3C[C@H]4CC[C@@H](C3)N4C)cc21`?
Answer: MIC (Clostridium perfringens): 0.78 µg/mL (≈ 2.18 µM); MIC (Staphylococcus aureus): 0.2 µg/mL (≈ 0.56 µM); MIC [1]: 12.5 µg/mL (≈ 35 µM); minimum concentration inducing gyrase-mediated DNA cleavage (Escherichia coli [2]): 0.39 µg/mL; MIC (Phocaeicola vulgatus): 6.25 µg/mL (≈ 17.5 µM); MIC (Escherichia coli [3]): 0.78 µg/mL (≈ 2.18 µM); MIC [4]: 1.56 µg/mL (≈ 4.37 µM); MIC [5]: 0.39 µg/mL (≈ 1.09 µM); MIC (Pasteurella multocida): 0.1 µg/mL (≈ 0.28 µM); MIC (Trueperella pyogenes): 3.13 µg/mL (≈ 8.76 µM); MIC (Salmonella enterica): 0.78 µg/mL (≈ 2.18 µM); MIC [6]: 0.2 µg/mL (≈ 0.56 µM)

Question: For `O=C(O)c1cn(-c2ccc(F)cc2F)c2c(F)c(N3C[C@@H]4C[C@H]3CN4)c(F)cc2c1=O`, which MIC (Clostridium perfringens) is on record?
Answer: 0.2 µg/mL (≈ 0.462 µM)

Question: And the MIC (Staphylococcus aureus)?
Answer: 0.39 µg/mL (≈ 0.9 µM)

Question: And the MIC [1]?
Answer: 1.56 µg/mL (≈ 3.6 µM)

Question: What about the minimum concentration inducing gyrase-mediated DNA cleavage (Escherichia coli [2]) of the same compound?
Answer: 0.78 µg/mL

Question: And the MIC (Phocaeicola vulgatus)?
Answer: 1.56 µg/mL (≈ 3.6 µM)

Question: What about the MIC (Escherichia coli [3]) of the same compound?
Answer: 0.05 µg/mL (≈ 0.115 µM)

Question: What about the MIC [4] of the same compound?
Answer: 3.13 µg/mL (≈ 7.22 µM)

Question: And the MIC [5]?
Answer: 0.05 µg/mL (≈ 0.115 µM)

Question: What about the MIC (Pasteurella multocida) of the same compound?
Answer: 0.01 µg/mL (≈ 0.0231 µM)

Question: And the MIC (Trueperella pyogenes)?
Answer: 0.78 µg/mL (≈ 1.8 µM)

Question: And the MIC (Salmonella enterica)?
Answer: 0.1 µg/mL (≈ 0.231 µM)

Question: What about the MIC [6] of the same compound?
Answer: 0.02 µg/mL (≈ 0.0462 µM)
